1 compound from ChEMBL document CHEMBL4422671, “New Quinolylnitrones for Stroke Therapy: Antioxidant and Neuroprotective ( Z)- N- tert-Butyl-1-(2-chloro-6-methoxyquinolin-3-yl)methanimine Oxide as a New Lead-Compound for Ischemic Stroke Treatment” (J Med Chem, 2019) can be followed below.

Data set [1] in a line: Neuroprotective activity against oxygen-glucose deprivation-induced cell death in Sprague-Dawley rat primary neuronal cells assessed as cell viability at 250 uM treated at onset of recovery period and measured at 24 hrs of recovery by MTT assay relative to control. The format is functional. The settings on record: Primary neuron, read-out: Activity. The method in brief: (§1)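 Rat cortical neurons from E16–17 Sprague-Dawley embryos, used at 6–7 days in serum-free medium. OGD: glucose-free medium bubbled with 95% N2/5% CO2, <0.1% O2, 6.5% CO2, 37 °C, 4 h. Compound added at start of 24 h normoxic recovery. Viability by MTT (0.2 mg/mL, 1.5 h), lysis with HCl/SDS, read at 595/690 nm, relative to 100% control. Four to eight culture batches, each in quadruplicate.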

The nature of data set [2]: Neuroprotective activity against oxygen-glucose deprivation-induced cell death in Sprague-Dawley rat primary neuronal cells assessed as cell viability at 100 uM treated at onset of recovery period and measured at 24 hrs of recovery by MTT assay relative to control. The format is functional. The settings on record: Primary neuron, read-out: Activity. A digest of the protocol:
as §1

Data set [3] in a line: Antioxidant activity assessed as ABTS radical cation scavenging activity by measuring trolox equivalents at 10 uL after 1 min. It is filed as functional. A digest of the protocol: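 ABTS radical cation made from 2 mM aqueous ABTS plus 0.17 mM potassium persulfate in 20 mM phosphate buffer pH 7.4, kept 12–16 h dark at rt. Diluted with ethanol to A734 0.70, then mixed with 10 μL compound from 10 mM stock. Absorbance read at rt 1 min after mixing. Trolox as standard.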

Data set [4] deals with Lipoxygenase (Glycine max) (UniProt Q39829). As to the kind of experiment: Inhibition of soybean lipoxygenase at 1 to 100 uM using sodium linoleate as substrate by UV-based analysis relative to control. The method in brief: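 Soybean lipoxygenase (enzyme 1/9 ×10⁻⁴ w/v in saline) incubated at rt with 0.1 mM sodium linoleate and compound in DMSO, at several concentrations from 1 to 100 µM diluted from 10 mM stock. Conversion to 13-hydroperoxylinoleic acid recorded at 234 nm; IC50 derived. NDGA as reference inhibitor.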

Data set [5] in a line: Antiinflammatory activity assessed as NO release at 100 uM after 60 mins in presence of L-cysteine by Griess reagent-based relative to control. It is filed as functional. The method in brief: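 NO-release test: compound at 100 μM final (from DMSO) in 50 mM phosphate buffer pH 7.4 containing 1 mM L-cysteine, 60 min at 37 °C. Reaction mixture then treated with Griess reagent, left 10 min at rt, absorbance read at 540 nm. Sodium nitroprusside as standard. Mean of three to four determinations.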

A further data set deals with Rattus norvegicus. As to the kind of experiment: Antiinflammatory activity in Fisher 344 rat model of carrageenan-induced edema assessed as inhibition of carrageenan-induced paw edema at 0.01 mmol/kg, ip dosed simultaneously with carrageenan injection relative to control. It is filed as functional. The settings on record: Fisher 344, ip. A digest of the protocol:
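Fisher 344 rats (150–200 g), both sexes. Edema was induced by intradermal injection of 0.1 mL 2% carrageenan in water into the right hind paw. Compound was suspended in water with a few drops of Tween 80. Rats were euthanized 3.5 h later. The injected-minus-uninjected paw weight difference was compared with water or Tween-water controls as % inhibition. Mean of two experiments, n = 6 each.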

Data set [6] has as its system Primary neuron. As to the kind of experiment: Neuroprotective activity against oxygen-glucose deprivation-induced ischemia in Sprague-Dawley rat primary neuronal cells assessed as reduction in ROS generation at 10 to 250 uM measured after 2 hrs of recovery post OGD by fluorometric assay. The format is functional, cell-based. A digest of the protocol: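 Primary rat cortical neurons exposed to 4 h OGD; compound added at onset of recovery together with a cell-permeable ROS probe. Fluorescence (ex 490/em 535 nm) read after 2 h recovery and expressed as % of control. Mean of four independent experiments.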

In data set [7] the test system is Primary neuron. As to the kind of experiment: Neuroprotective activity against oxygen-glucose deprivation-induced ischemia in Sprague-Dawley rat primary neuronal cells assessed as reduction in lipid peroxidation at 10 to 250 uM measured after 4 hrs of recovery post OGD by fluorometric assay. The format is functional, cell-based.
Data set [8] has as its system Primary neuron. As to the kind of experiment: Neuroprotective activity against oxygen-glucose deprivation-induced cell death in Sprague-Dawley rat primary neuronal cells assessed as increase in cell viability at 10 uM pretreated for 24 hrs followed by OGD challenge for 4 hrs and measured after 24 hrs of recovery period post OGD measured by MTT assay. The format is functional, cell-based. A digest of the protocol: (§2)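 Rat cortical neuron cultures (E16–17 Sprague-Dawley, 6–7 days in vitro) treated with compound (1–250 µM range) 24 h before 4 h OGD at <0.1% O2, 37 °C. Cells then recovered 24 h under normoxia with glucose. Viability by MTT absorbance at 595/690 nm, relative to untreated control.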

Data set [9] is described as follows: Cytotoxicity in oxygen-glucose deprivation-induced Sprague-Dawley rat primary neuronal cells assessed as reduction in cell viability at 250 uM pretreated for 24 hrs followed by OGD challenge for 4 hrs and measured after 24 hrs of recovery period post OGD measured by MTT assay. The format is cell-based. The settings on record: primary neuron. A digest of the protocol: as §2

Data set [10] concerns Mus musculus. As to the kind of experiment: Neuroprotective activity in C57BL/6 mouse model of ischemia-induced cerebral ischemia model assessed reduction in neurodeficit score at 1.5 mg/kg, ip administered at onset of reperfusion period and measured at 5 days reperfusion post ischemia. The format is functional, organism-based.
The test system of data set [11] is Mus musculus. As to the kind of experiment: Neuroprotective activity in C57BL/6 mouse model of ischemia-induced cerebral ischemia model assessed reduction in neuronal cell death in hippocampal CA1 region at 1.5 mg/kg, ip administered at onset of reperfusion period and measured at 5 days reperfusion post ischemia by Fluoro-Jade-staining assay based relative to control. It is filed as functional. Also noted: scale not given: the % may be the effect or the level left.

Data set [12] has as its system Mus musculus. Briefly: Neuroprotective activity in C57BL/6 mouse model of ischemia-induced cerebral ischemia model assessed reduction in neuronal cell death in cortical region at 1.5 mg/kg, ip administered at onset of reperfusion period and measured at 5 days reperfusion post ischemia by Fluoro-Jade-staining assay based relative to control. It is filed as functional. Set-up: scale not given: the % may be the effect or the level left.

Data set [13] deals with Mus musculus. Briefly: Neuroprotective activity in C57BL/6 mouse model of ischemia-induced cerebral ischemia model assessed as reduction in apoptosis in hippocampal CA1 region at 1.5 mg/kg, ip administered at onset of reperfusion period and measured at 5 days reperfusion post ischemia by TUNNEL assay relative to control. The format is functional. Set-up: scale not given: the % may be the effect or the level left.

Data set [14] has as its system Mus musculus. As to the kind of experiment: Neuroprotective activity in C57BL/6 mouse model of ischemia-induced cerebral ischemia model assessed as reduction in apoptosis in cortical region at 1.5 mg/kg, ip administered at onset of reperfusion period and measured at 5 days reperfusion post ischemia by TUNNEL assay relative to control. It is filed as functional. Also noted: scale not given: the % may be the effect or the level left.

Data set [15] concerns Mus musculus. As to the kind of experiment: Neuroprotective activity in C57BL/6 mouse model of transient middle cerebral artery occlusion-induced ttransient focal cerebral ischemia assessed decrease in motor deficit at 1.5 to 2 mg/kg, ip measured after 48 hrs post dose by grip strength Test. It is filed as functional, organism-based. A digest of the protocol: (§3)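 Male C57BL/6 mice (9–12 weeks) under isoflurane. Distal MCA compressed 60 min with a needle, occlusion confirmed by laser-Doppler; buprenorphine given sc. Compound given ip at reperfusion onset. Grip strength recorded at 24 and 48 h versus presurgery. Infarct area/volume measured at 48 h from TTC-stained 1 mm coronal sections. n = 8 per group.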

In data set [16] the test system is Mus musculus. As to the kind of experiment: Neuroprotective activity in C57BL/6 mouse model of transient middle cerebral artery occlusion-induced ttransient focal cerebral ischemia assessed decrease in motor deficit at 2 mg/kg, ip measured after 24 hrs post dose by grip strength Test. It is filed as functional, organism-based. A digest of the protocol:
as §3

Active and inactive are the calls of the source. The calls are words filed in the database; no cut-off is given here.

Turning to `COc1ccc2nc(Cl)c(/C=[N+](\[O-])C(C)(C)C)cc2c1`, the viability at 250 µM in [1] was 65.9%. Also, the viability at 100 µM in data set [2] was 77.1%. In addition, the Activity in [3] is 7%; in data set [5] it was 3%; in [9], “Toxic”; with Mus musculus [11], 33%; with Mus musculus [12], 90%; with Mus musculus [13], 39%. In addition, the Activity with Mus musculus [14] is on record as 84%. Besides, the inhibition in data set [4] is 29%. The inhibition in vivo at 10 µmol/kg in the data set with Rattus norvegicus is 48.5%. In addition, the outcome in the data set on Primary neuron [6], with Primary neuron [7], with Primary neuron [8], with Mus musculus [10], in the data set with Mus musculus [15] and with Mus musculus [16] was Active.
